Measured values from ChEMBL document CHEMBL4270576, “Discovery of a benzenesulfonamide-based dual inhibitor of microsomal prostaglandin E2 synthase-1 and 5-lipoxygenase that favorably modulates lipid mediator biosynthesis in inflammation” (Eur J Med Chem, 2018).

Legend:
[1] = biological target: T1, Polyunsaturated fatty acid 5-lipoxygenase (Homo sapiens) (UniProt P09917); assay: Inhibition of recombinant human 5-LO expressed in Escherichia coli BL21 (DE3) using arachidonic acid as substrate assessed as residual activity preincubated for 10 mins followed by CaCl2 and substrate addition measured after 10 mins by RP-HPLC analysis
T1 sequence (whole entry): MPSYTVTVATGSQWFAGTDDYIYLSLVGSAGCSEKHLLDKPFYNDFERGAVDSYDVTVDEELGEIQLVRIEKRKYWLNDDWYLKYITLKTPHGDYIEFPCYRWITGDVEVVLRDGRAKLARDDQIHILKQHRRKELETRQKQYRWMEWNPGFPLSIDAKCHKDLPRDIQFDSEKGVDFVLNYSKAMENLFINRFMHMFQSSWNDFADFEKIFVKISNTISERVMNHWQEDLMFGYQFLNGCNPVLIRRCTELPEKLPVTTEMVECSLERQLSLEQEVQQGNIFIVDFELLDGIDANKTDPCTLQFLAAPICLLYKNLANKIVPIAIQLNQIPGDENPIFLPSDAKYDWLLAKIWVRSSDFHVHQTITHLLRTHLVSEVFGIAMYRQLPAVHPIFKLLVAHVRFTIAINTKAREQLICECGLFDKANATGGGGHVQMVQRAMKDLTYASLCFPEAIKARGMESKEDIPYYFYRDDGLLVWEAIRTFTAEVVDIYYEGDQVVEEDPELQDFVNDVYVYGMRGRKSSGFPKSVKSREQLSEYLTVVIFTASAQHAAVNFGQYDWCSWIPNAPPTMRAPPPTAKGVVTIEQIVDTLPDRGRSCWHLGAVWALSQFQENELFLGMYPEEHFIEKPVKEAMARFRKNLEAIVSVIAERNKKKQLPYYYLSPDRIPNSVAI
Method in brief: (§1)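 Human recombinant 5-LO from E. coli BL21(DE3), ATP-agarose semi-purified (0.5 µg/ml), pre-incubated with compound or 0.1% DMSO at 4 °C. It was pre-warmed 30 s at 37 °C, then started with 2 mM CaCl2 plus 20 µM AA. Stopped after 10 min with ice-cold methanol; products by RP-HPLC. Residual activity at 10 µM; IC50 from 4-5 concentrations; n=3-4.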

[2] = biological target: T1, Polyunsaturated fatty acid 5-lipoxygenase (Homo sapiens); assay: Inhibition of 5-LO in human neutrophils using arachidonic acid as substrate assessed as residual activity preincubated for 15 mins followed by substrate addition measured after 10 mins in presence of Ca2+ ionophore A23187 by HPLC analysis
Method in brief: (§2)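 Human neutrophils (5 × 10^6 in 1 ml PBS with 1 mg/ml glucose) pre-incubated 15 min at 37 °C with compound or 0.1% DMSO, then activated with 1 mM CaCl2 and 2.5 µM A23187, with or without 20 µM AA; 5-LO products measured after 10 min. Residual activity at 10 µM; IC50 by nonlinear regression from 4-5 concentrations; mean ± SEM, n=3-4.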

[3] = biological target: T2, Prostaglandin E synthase (Homo sapiens) (UniProt O14684); assay: Inhibition of mPGES-1 isolated from microsomes of interleukin-1 beta-stimulated human A549 cells assessed as residual activity at 10 uM using PGH2 as substrate preincubated for 15 mins followed by substrate addition measured after 1 min by RP-HPLC analysis
T2 sequence (whole entry): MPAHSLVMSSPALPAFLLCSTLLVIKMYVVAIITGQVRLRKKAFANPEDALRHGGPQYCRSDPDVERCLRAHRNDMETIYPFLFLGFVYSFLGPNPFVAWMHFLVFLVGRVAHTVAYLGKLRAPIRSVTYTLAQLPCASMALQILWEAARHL

[4] = biological target: T3, Polyunsaturated fatty acid 5-lipoxygenase (Homo sapiens, UniProt P09917); assay: Inhibition of 5-LO in human neutrophils using arachidonic acid as substrate assessed as reduction in 5-LO product formation preincubated for 15 mins followed by substrate addition measured after 10 mins in presence of Ca2+ ionophore A23187 by HPLC analysis; method in brief: as §2
T3 sequence (P09917 whole entry): T1 sequence (whole entry)

Prostaglandin E synthase = biological target: T4, Prostaglandin E synthase (Homo sapiens, UniProt O14684); assay: Inhibition of mPGES-1 isolated from microsomes of interleukin-1 beta-stimulated human A549 cells using PGH2 as substrate preincubated for 15 mins followed by substrate addition measured after 1 min by RP-HPLC analysis
T4 sequence (O14684 whole entry): T2 sequence (whole entry)
Method in brief: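 Microsomes from A549 cells treated with IL-1β (1 ng/ml, 72 h), diluted in 0.1 M potassium phosphate pH 7.4 with 2.5 mM glutathione. Pre-incubated 15 min with compound or DMSO, then 20 µM PGH2 (final) for 1 min at 4 °C. IC50 from 4-5 concentrations.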

[5] = biological target: T3, Polyunsaturated fatty acid 5-lipoxygenase; assay: Inhibition of recombinant human 5-LO expressed in Escherichia coli BL21 (DE3) using arachidonic acid as substrate preincubated for 10 mins followed by CaCl2 and substrate addition measured after 10 mins by RP-HPLC analysis; method in brief: as §1

SMILES	Activity [1]	Activity [2]	Activity [3]	IC50 [4]	IC50 (Prostaglandin E synthase)	IC50 [5]
CCCCN(c1ccc(C(=O)O)cc1)S(=O)(=O)c1ccc(-c2ccccc2)cc1	115%		52.6%	4 µM		
O=C(O)c1ccc(N(Cc2cnc3ccccc3c2)S(=O)(=O)c2ccc(-c3ccccc3)cc2)cc1	75%			2.1 µM	4.7 µM	
O=C(O)c1ccc(N(Cc2ccc(OCc3ccccc3)cc2)S(=O)(=O)c2ccc(-c3ccccc3)cc2)cc1				0.5 µM	6.5 µM	6.6 µM
O=C(O)c1ccc(N(Cc2cccc(Oc3ccccc3)c2)S(=O)(=O)c2ccc(-c3ccccc3)cc2)cc1				0.3 µM	3.8 µM	7.2 µM
CC(C)(C)c1ccc(CN(c2ccc(C(=O)O)cc2)S(=O)(=O)c2ccc(C(C)(C)C)cc2)cc1	50.2%			0.7 µM	3.2 µM	
O=C(O)c1ccc(N(Cc2ccc3c(c2)OCCO3)S(=O)(=O)c2ccc(-c3ccccc3)cc2)cc1	117%			1.1 µM	1.6 µM	
O=C(O)c1ccc(N(Cc2ccc3ccccc3c2)S(=O)(=O)c2ccc(-c3ccccc3)cc2)cc1				1.1 µM	0.3 µM	6.4 µM
O=C(O)c1ccc(N(CC2CCCCC2)S(=O)(=O)c2ccc(Oc3ccccc3)cc2)cc1	72%			5.4 µM	2.6 µM	
O=C(O)c1ccc(N(CC2CCCCC2)S(=O)(=O)c2ccc(F)cc2)cc1	109%	98.7%	88.9%			
CCCCCCCCN(c1ccc(C(=O)O)cc1)S(=O)(=O)c1ccc(-c2ccccc2)cc1				0.5 µM	5 µM	5.2 µM
O=C(O)c1ccc(N(Cc2ccc3c(c2)OCO3)S(=O)(=O)c2ccc(-c3ccccc3)cc2)cc1	88.4%			3.2 µM	1.9 µM	
Cc1ccc(S(=O)(=O)N(CC2CCCCC2)c2ccc(C(=O)O)cc2)cc1	91.4%	76.9%	91.6%			
O=C(O)CCc1ccc(N(Cc2ccc3ccccc3c2)S(=O)(=O)c2ccc(-c3ccccc3)cc2)cc1				1.8 µM	0.7 µM	5.5 µM
O=C(O)c1ccc(N(Cc2ccoc2)S(=O)(=O)c2ccc(-c3ccccc3)cc2)cc1	110%		56.8%	8.4 µM		
O=C(O)c1ccc(N(Cc2ccc3ccccc3c2)C(=O)c2ccc(-c3ccccc3)cc2)cc1	78%			1.7 µM	2.9 µM	
O=C(O)c1ccc(N(Cc2ccccc2)S(=O)(=O)c2ccc(-c3ccccc3)cc2)cc1	96.2%			3.3 µM	4 µM	
O=C(O)c1ccc(N(CC2CCCCC2)S(=O)(=O)c2ccc(-c3ccccc3)cc2)cc1	57.5%			3.4 µM	3.2 µM	
CCCCCCN(c1ccc(C(=O)O)cc1)S(=O)(=O)c1ccc(C)cc1	86.1%	65.2%	79.9%			
CC(C)(C)c1ccc(CN(c2ccc(C(=O)O)cc2)S(=O)(=O)c2ccc(-c3ccccc3)cc2)cc1				0.3 µM	1.2 µM	5.6 µM
Cc1ccc(S(=O)(=O)N(Cc2ccccc2)c2ccc(C(=O)NS(=O)(=O)c3ccccc3)cc2)cc1	88.9%	80%			2.7 µM	
Cc1ccc(S(=O)(=O)N(Cc2ccc(Oc3ccccc3)cc2)c2ccc(C(=O)O)cc2)cc1	61.4%			3.5 µM	5.3 µM	
O=C(O)c1ccc(N(Cc2cccc(Oc3ccccc3)c2)S(=O)(=O)c2ccc(Oc3ccccc3)cc2)cc1				1 µM	0.8 µM	6 µM
COc1cccc(CN(c2ccc(C(=O)O)cc2)S(=O)(=O)c2ccc(-c3ccccc3)cc2)c1	78.6%			1.3 µM	6.2 µM	
O=C(O)Cc1ccc(N(Cc2ccc3ccccc3c2)S(=O)(=O)c2ccc(-c3ccccc3)cc2)cc1				3.4 µM	1.1 µM	8.7 µM
Cc1ccc(CN(c2ccc(C(=O)O)cc2)S(=O)(=O)c2ccc(-c3ccccc3)cc2)cc1	65.6%			1 µM	5.2 µM	
CCCCCCN(c1ccc(C(=O)O)cc1)S(=O)(=O)c1ccc(-c2ccccc2)cc1	105%			1.5 µM	1.9 µM	
CC(C)(C)C#Cc1ccc(S(=O)(=O)N(Cc2ccc(C(C)(C)C)cc2)c2ccc(C(=O)O)cc2)cc1				0.9 µM	2.7 µM	2.3 µM

The next lines start with the values.

Activity [1]	Activity [2]	Activity [3]	IC50 [4]	IC50 (Prostaglandin E synthase)	IC50 [5]	SMILES
86.1%	97.2%	96.7%				O=C(O)c1ccc(N(Cc2cccs2)S(=O)(=O)c2ccc(Cl)cc2)cc1
93%	112%	94.6%				O=C(O)c1ccc(N(Cc2cccs2)S(=O)(=O)c2ccc(C(=O)O)cc2)cc1
97%	102%	96.4%				Cc1ccc(S(=O)(=O)N(Cc2cccs2)c2ccc(CC(=O)O)cc2)cc1
96.7%		52.8%	4.8 µM			Cc1ccc(S(=O)(=O)N(Cc2ccc3ccccc3c2)c2ccc(C(=O)O)cc2)cc1
66.4%			4.4 µM	4.7 µM		O=C(O)c1ccc(N(Cc2cccs2)S(=O)(=O)c2ccc(-c3ccccc3)cc2)cc1
86.7%	75.4%	85.7%				Cc1ccc(S(=O)(=O)N(Cc2c(F)cccc2Cl)c2ccc(C(=O)O)cc2)cc1
93.4%	96.7%	82.8%				Cc1ccc(CN(c2ccc(C(=O)O)cc2)S(=O)(=O)c2ccc(C)cc2)cc1
100%	83.2%	71.2%				Cc1ccc(S(=O)(=O)N(Cc2ccc(Cl)cc2)c2ccc(C(=O)O)cc2)cc1
97.6%			2.4 µM	6.3 µM		Cc1ccc(S(=O)(=O)N(Cc2ccc(Cl)c(Cl)c2)c2ccc(C(=O)O)cc2)cc1
93.2%	110%	95.7%				COc1ccc(CN(c2ccc(C(=O)O)cc2)S(=O)(=O)c2ccc(C)cc2)cc1OC
71.9%	69.7%	76.7%				O=C(O)c1ccc(N(Cc2cccs2)S(=O)(=O)c2ccc(-c3ccc4ccccc4c3)cc2)cc1
115%	95.2%	71.7%				Cc1ccc(S(=O)(=O)N(Cc2ccccc2Cl)c2ccc(C(=O)O)cc2)cc1
107%	84.7%	74.1%				Cc1ccc(S(=O)(=O)N(Cc2cccc(Cl)c2)c2ccc(C(=O)O)cc2)cc1
92.7%	104%	92.5%				Cc1ccc(S(=O)(=O)N(Cc2cccs2)c2ccc(C(=O)O)cc2)cc1
106%	98.2%	90.7%				Cc1ccc(S(=O)(=O)N(Cc2ccsc2)c2ccc(C(=O)O)cc2)cc1
81.1%	75.7%	91.3%				Cc1ccc(S(=O)(=O)N(Cc2ccccc2)c2ccc(C(=O)O)cc2)cc1
86.7%	94.6%	96.5%				O=C(O)c1ccc(N(Cc2cccs2)S(=O)(=O)c2ccc(F)cc2)cc1
99.1%	112%	79.9%				CCCCN(c1ccc(C(=O)O)cc1)S(=O)(=O)c1ccc(C)cc1
